Experimental data published in ChEMBL document CHEMBL1124260, “Synthesis and antitumor activity of quaternary ellipticine glycosides, a series of novel and highly active antitumor agents” (1988).

What was measured:
Mus musculus [1] = experiment: Antitumor activity against ip implanted P388 leukemia in mouse after ip administration of 10 mg/kg for 5 days expressed as increase in mean life span; type: functional; details: 120 h, route intraperitoneal
In short: (§1)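 Saline-dissolved drug was given ip daily for 5 consecutive days, beginning 24 h post-transplant. ILS % was calculated from treated vs control mean survival time over an 80-day observation period.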

Mus musculus [2] = experiment: Number of survivors out of 6 ip implanted EAC leukemia mouse tested after 80 days at 10 mg/kg; type: functional; details: route intraperitoneal
In short: (§2)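 Drug dissolved and diluted in saline just before use, given ip for 5 consecutive days starting 24 h after implant. Six mice per dose. Survivors counted at 80 days; ILS % taken from mean survival time of treated vs control mice.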

Mus musculus [3] = experiment: Effect on ip implanted sarcoma 180 by ip administration for 5 days at 20 mg/kg was measured as increase in mean life span; type: functional; details: Sarcoma-180, ip, 120 h, route intraperitoneal
In short: (§3)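 Saline-dissolved drug was dosed ip daily for 5 consecutive days starting 24 h later. Readout was ILS % (mean survival time of treated vs control) over an 80-day observation.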

Mus musculus [4] = experiment: Effect on ip implanted syngeneic B16 melanoma by ip administration for 9 days at 10 mg/kg was measured as increase in mean life span; details: 216 h
Mus musculus [5] = experiment: Antitumor activity against ip implanted L1210 leukemia in mouse after ip administration of 20 mg/kg for 5 days expressed as increase in mean life span; type: functional; details: 120 h, route intraperitoneal
In short: (§4)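 Drug was dissolved in 0.9% NaCl, diluted just before use and given ip once daily for 5 consecutive days, starting 24 h after transplant. ILS % = mean survival time of treated vs control mice, observed for 80 days.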

Mus musculus [6] = experiment: Inhibition of sc implanted syngeneic colon 38 carcinoma by ip administration at 20 mg/kg on 1, 3, 5, 7, 9 days measured as inhibition ratio; type: functional; details: route subcutaneous
In short: (§5)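 Tumor homogenate (70 mg) implanted into the axillary region of female BDF1 mice. Drug dissolved in 0.9% NaCl and diluted with saline just before use, then given ip on days 1, 3, 5, 7 and 9. Tumor length and width were measured by caliper on day 20 after inoculation and converted to estimated weight. Result reported as treated vs control tumor weight, T/C %.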

Mus musculus [7] = experiment: Antitumor activity against ip implanted P388 leukemia in mouse after ip administration of 40 mg/kg for 5 days expressed as increase in mean life span; type: functional; details: 120 h, route intraperitoneal; in short: as §1
Mus musculus [8] = experiment: Effect on ip implanted EAC by ip administration for 5 days at 10 mg/kg was measured as increase in mean life span; type: functional; details: 120 h, route intraperitoneal
In short: (§6)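 Drug in 0.9% NaCl was given ip for 5 consecutive days from 24 h after inoculation. ILS % came from treated vs control mean survival time, followed for 80 days.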

Mus musculus [9] = experiment: Number of survivors out of 6 ip implanted L1210 leukemia in mouse after ip administration of 20 mg/kg after 80 days; type: functional; details: route intraperitoneal
In short: (§7)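 Female BDF1 mice implanted ip with ascitic fluid holding 10^5 L1210 cells. Saline-dissolved drug given ip daily on days 1-5, starting 24 h after implant. Six mice per dose group, followed 80 days. Survivors/total counted at day 80; ILS % from mean survival time vs controls.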

Mus musculus [10] = experiment: Effect on ip implanted syngeneic B16 melanoma by ip administration for 9 days at 2.5 mg/kg was measured as increase in mean life span; details: 216 h
Mus musculus [11] = experiment: Number of survivors out of 6 ip implanted P388 leukemia in mouse after ip administration of 10 mg/kg after 80 days; type: functional; details: route intraperitoneal
In short: (§8)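 P388 leukemia, 10^6 ascitic cells implanted ip in female BDF1 mice. Drug in saline given ip for 5 consecutive days from 24 h after transplant. Groups of six per dose level. Survivors/total recorded at the 80-day end of observation; ILS % from treated/control mean survival time.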

Mus musculus [12] = experiment: Antitumor activity against ip implanted P388 leukemia in mouse after iv administration of 16 mg/kg for 5 days expressed as increase in mean life span; details: 120 h
Mus musculus [13] = experiment: Inhibition of sc implanted syngeneic colon 38 carcinoma by ip administration at 30 mg/kg on 1, 3, 5, 7, 9 days measured as inhibition ratio; type: functional; details: route intraperitoneal; in short: as §5
Mus musculus [14] = experiment: Effect on ip implanted EAC by ip administration for 5 days at 20 mg/kg was measured as increase in mean life span; type: functional; details: 120 h, route intraperitoneal; in short: as §6
Mus musculus [15] = experiment: Antitumor activity against ip implanted L1210 leukemia in mouse after ip administration of 10 mg/kg for 5 days expressed as increase in mean life span; type: functional; details: Mus musculus, L1210, ip, 120 h, route intraperitoneal; in short: as §4
Mus musculus [16] = experiment: Antitumor activity against ip implanted P388 leukemia in mouse after ip administration of 5 mg/kg for 5 days expressed as increase in mean life span; type: functional; details: 120 h, route intraperitoneal; in short: as §1
Mus musculus [17] = experiment: Number of survivors out of 6 ip implanted EAC leukemia mouse tested after 80 days at 40 mg/kg; type: functional; details: route intraperitoneal; in short: as §2
Mus musculus [18] = experiment: Number of survivors out of 6 ip implanted L1210 leukemia mouse, tested after 80 days at 30 mg/kg; type: functional; details: route intraperitoneal; in short: as §7
Mus musculus [19] = experiment: Number of survivors out of 6 ip implanted L1210 leukemia in mouse after ip administration of 10 mg/kg after 80 days; type: functional; details: route intraperitoneal; in short: as §7
Mus musculus [20] = experiment: Antitumor activity against ip implanted P388 leukemia in mouse after ip administration of 20 mg/kg for 5 days expressed as increase in mean life span; type: functional; details: 120 h, route intraperitoneal; in short: as §1
Mus musculus [21] = experiment: Number of survivors out of 6 ip implanted sarcoma 180 leukemia mouse tested after 80 days at 40 mg/kg; type: functional; details: route intraperitoneal; in short: as §2
Mus musculus [22] = experiment: Antitumor activity against ip implanted L1210 leukemia in mouse after ip administration of 5 mg/kg for 5 days expressed as increase in mean life span; type: functional; details: Mus musculus, L1210, ip, 120 h, route intraperitoneal; in short: as §4
Mus musculus [23] = experiment: Effect on ip implanted sarcoma 180 by ip administration for 5 days at 40 mg/kg was measured as increase in mean life span; type: functional; details: Sarcoma-180, ip, 120 h, route intraperitoneal; in short: as §3
Mus musculus [24] = experiment: Antitumor activity against ip implanted L1210 leukemia in mouse after iv administration of 8 mg/kg for 5 days expressed as increase in mean life span; details: 120 h
Mus musculus [25] = experiment: Effect on ip implanted syngeneic B16 melanoma by ip administration of 20 mg/kg for 9 days measured as increase in mean life span; details: 216 h
Mus musculus [26] = experiment: Number of survivors out of 6 ip implanted P388 leukemia in mouse after ip administration of 5 mg/kg after 80 days; type: functional; details: route intraperitoneal; in short: as §8
Mus musculus [27] = experiment: Number of survivors out of 6 ip implanted P388 leukemia in mouse after ip administration of 20 mg/kg after 80 days; type: functional; details: route intraperitoneal; in short: as §8
Mus musculus [28] = experiment: Number of survivors out of 6 ip implanted P388 leukemia in mouse after iv administration of 16 mg/kg after 80 days
Mus musculus [29] = experiment: Antitumor activity against ip implanted L1210 leukemia in mouse after ip administration of 1.25 mg/kg for 5 days expressed as increase in mean life span; type: functional; details: 120 h, route intraperitoneal; in short: as §4
Mus musculus [30] = experiment: Antitumor activity against ip implanted P388 leukemia in mouse after ip administration of 1.25 mg/kg for 5 days expressed as increase in mean life span; type: functional; details: 120 h, route intraperitoneal; in short: as §1
Mus musculus [31] = experiment: Number of survivors out of 6 ip implanted EAC leukemia mouse tested after 80 days at 20 mg/kg; type: functional; details: route intraperitoneal; in short: as §2
Mus musculus [32] = experiment: Antitumor activity against ip implanted L1210 leukemia in mouse after ip administration of 30 mg/kg for 5 days expressed as increase in mean life span; type: functional; details: Mus musculus, L1210, ip, 120 h, route intraperitoneal; in short: as §4
Mus musculus [33] = experiment: Effect on ip implanted EAC by ip administration for 5 days at 40 mg/kg was measured as increase in mean life span; type: functional; details: 120 h, route intraperitoneal; in short: as §6
Mus musculus [34] = experiment: Antitumor activity against ip implanted P388 leukemia in mouse after iv administration of 8 mg/kg for 5 days expressed as increase in mean life span; details: 120 h
Mus musculus [35] = experiment: Effect on ip implanted EAC by ip administration for 5 days at 5 mg/kg was measured as increase in mean life span; type: functional; details: 120 h, route intraperitoneal; in short: as §6
Mus musculus [36] = experiment: Effect on ip implanted sarcoma 180 by ip administration for 5 days at 10 mg/kg was measured as increase in mean life span; type: functional; details: Sarcoma-180, ip, 120 h, route intraperitoneal; in short: as §3
Mus musculus [37] = experiment: Effect on ip implanted syngeneic B16 melanoma by ip administration for 9 days at 5 mg/kg was measured as increase in mean life span; details: 216 h
Mus musculus [38] = experiment: Antitumor activity against ip implanted L1210 leukemia in mouse after ip administration of 40 mg/kg for 5 days expressed as increase in mean life span; type: functional; details: 120 h, route intraperitoneal; in short: as §4
Mus musculus [39] = experiment: Antitumor activity against ip implanted L1210 leukemia in mouse after iv administration of 16 mg/kg for 5 days expressed as increase in mean life span; details: 120 h
Mus musculus [40] = experiment: Number of survivors out of 6 ip implanted L1210 leukemia mouse tested after 80 days at 60 mg/kg; type: functional; details: route intraperitoneal; in short: as §7
Mus musculus [41] = experiment: Antitumor activity against ip implanted L1210 leukemia in mouse after ip administration of 60 mg/kg for 5 days expressed as increase in mean life span; type: functional; details: 120 h, route intraperitoneal; in short: as §4

For `Cc1c2cc[n+]([C@@H]3O[C@H](CO)[C@H](O)[C@H]3O)cc2c(C)c2c1[nH]c1ccc(O)cc12.[Cl-]`, the ILS at 10 mg/kg (Mus musculus [1]) was greater than 376%, the Cures (Mus musculus [2]) was 2 and the ILS at 20 mg/kg (Mus musculus [3]) was greater than 318%. For the same compound, the ILS at 10 mg/kg (Mus musculus [4]) was 64%, the ILS at 20 mg/kg (Mus musculus [5]) was greater than 244% and the T/C (Mus musculus [6]) was 36%. It also gave an ILS at 40 mg/kg (Mus musculus [7]) of 112%, an ILS at 10 mg/kg (Mus musculus [8]) greater than 318% and a Cures (Mus musculus [9]) of 1. The ILS at 2.5 mg/kg (Mus musculus [10]) was 38%, the Cures (Mus musculus [11]) was 2 and the ILS at 16 mg/kg (Mus musculus [12]) was greater than 417%. For the same compound, the T/C (Mus musculus [13]) was 2%, the ILS at 20 mg/kg (Mus musculus [14]) was greater than 380% and the ILS at 10 mg/kg (Mus musculus [15]) was greater than 272%. It also gave an ILS at 5 mg/kg (Mus musculus [16]) greater than 418%, a Cures (Mus musculus [17]) of 5 and a Cures (Mus musculus [18]) of 4. For the same compound, the Cures (Mus musculus [19]) was 1, the ILS at 20 mg/kg (Mus musculus [20]) was greater than 628% and the Cures (Mus musculus [21]) was 2. For the same compound, the ILS at 5 mg/kg (Mus musculus [22]) was 73%, the ILS at 40 mg/kg (Mus musculus [23]) was greater than 335% and the ILS at 8 mg/kg (Mus musculus [24]) was 102%. It also gave an ILS at 20 mg/kg (Mus musculus [25]) of 52%, a Cures (Mus musculus [26]) of 3 and a Cures (Mus musculus [27]) of 5. For the same compound, the Cures (Mus musculus [28]) was 2, the ILS at 1.25 mg/kg (Mus musculus [29]) was 55% and the ILS at 1.25 mg/kg (Mus musculus [30]) was 110%. The Cures (Mus musculus [31]) was 3, the ILS at 30 mg/kg (Mus musculus [32]) was greater than 682% and the ILS at 40 mg/kg (Mus musculus [33]) was greater than 501%. It also gave an ILS at 8 mg/kg (Mus musculus [34]) of 122%, an ILS at 5 mg/kg (Mus musculus [35]) of 125% and an ILS at 10 mg/kg (Mus musculus [36]) of 69%. It also gave an ILS at 5 mg/kg (Mus musculus [37]) of 42%, an ILS at 40 mg/kg (Mus musculus [38]) of 59% and an ILS at 16 mg/kg (Mus musculus [39]) of 168%.
`CC(=O)OC1C(C)OC([n+]2ccc3c(C)c4[nH]c5ccc(O)cc5c4c(C)c3c2)C(OC(C)=O)C1OC(C)=O.[Br-]` (stereo unspecified) was tested, and the Cures (Mus musculus [40]) was 0 and the ILS at 60 mg/kg (Mus musculus [41]) was 89%.
